Data set [1] deals with RAW264.7. Description: Inhibition of LPS-induced nitric oxide production in mouse RAW264.7 cells after 24 hrs by Griess assay relative to vehicle-treated control. The class given is functional, cell-based. The following applies: RAW264.7, 24 h. In a few lines: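 RAW 264.7 cells were seeded at 5×10^5 cells/mL. After 3 h they were pretreated with compound at a series of concentrations chosen from the screening results, then stimulated 24 h with 1 µg/mL LPS. Nitrite in the supernatant was read by the Griess reaction. IC50 came from the dose-dependent inhibition. Dexamethasone was the positive control.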

The test system of data set [2] is RAW264.7. Description: Inhibition of LPS-induced nitric oxide production in mouse RAW264.7 cells at 30 uM after 24 hrs by Griess assay relative to vehicle-treated control. The class given is functional. The following applies: RAW264.7, 24 h. In a few lines:
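RAW 264.7 cells were seeded at 5×10^5 cells/mL. After 3 h they were pretreated with compound at 3, 10 and 30 µM, then 1 µg/mL LPS was added for 24 h. Supernatant nitrite was measured by the Griess reaction. Controls were unstimulated cells, LPS alone and dexamethasone. Values are mean ± SD of three independent experiments.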

Data set [3] deals with RAW264.7. Description: Cytotoxicity against mouse RAW264.7 cells at 30 uM by MTT assay relative to control. The class given is cell-based. The following applies: raw264.7, 30 µM.

The structures appear in SMILES notation. pIC50: −log10 of the molar value.

`C[C@@]12CCC[C@@](C)(C(=O)O)[C@H]1CC[C@@]13C[C@@H](CC[C@H]12)[C@](O)(CO)C3` had a negative-log IC50 (pIC50) in the data set on RAW264.7 [1] of 4.84. The inhibition at 30 µM with RAW264.7 [2] came to 70.4%. The Activity result in the data set on RAW264.7 [3] is listed as “Non-toxic”.
For `C[C@@]12CCC[C@@](C)(C(=O)O[C@@H]3O[C@H](CO)[C@@H](O)[C@H](O)[C@H]3O)[C@H]1CC[C@@]13C[C@@H](CC[C@H]12)[C@@](O)(CO)C3`, the pIC50 in the data set with RAW264.7 [1] was less than 4.52. In addition, in the data set with RAW264.7 [3], the Activity entry was “Non-toxic”.
Compound `CC1(C)CCC[C@]2(C)[C@@H]1CC[C@@]13C[C@@H](CC[C@H]12)[C@@](O)(CO)C3` showed a pIC50 in the data set with RAW264.7 [1] of 4.77. This compound had an inhibition at 30 µM in the data set on RAW264.7 [2] of 70.4%. Also, the Activity entry in the data set on RAW264.7 [3] is recorded as “Non-toxic”.
In the data set with RAW264.7 [1], `C[C@@]12CCC[C@@](C)(C(=O)O[C@@H]3O[C@H](CO)[C@@H](O)[C@H](O)[C@H]3O)[C@H]1C[C@H](O)[C@@]13C[C@@H](CC[C@@H]21)[C@@H](CO)C3` showed a negative-log IC50 (pIC50) of less than 4.52. The Activity entry in the data set on RAW264.7 [3] is “Non-toxic”.
`CC1(C)CCC[C@]2(C)[C@@H]1CC[C@@]13C[C@@H](CC[C@H]12)[C@](O)(CO)C3` gave a pIC50 in the data set with RAW264.7 [1] of 5.21. In the data set on RAW264.7 [2], testing at 30 µM gave an inhibition of 70.4%. In addition, the Activity entry in the data set with RAW264.7 [3] is listed as “Non-toxic”.
The compound `C[C@@]12CCC[C@@](C)(C=O)[C@H]1CC[C@@]13C[C@@H](CC[C@H]12)[C@](O)(CO)C3` gave a pIC50 with RAW264.7 [1] of 6.49. For the same compound, in the data set with RAW264.7 [2], at 30 µM the inhibition was 90%. The Activity entry in the data set with RAW264.7 [3] is on record as “Non-toxic”.
On the same counts, the results for `C[C@@]12CCC[C@@](C)(C(=O)O)[C@H]1C[C@H](O)[C@@]13C[C@@H](CC[C@@H]21)[C@@](O)(CO)C3` are 6.41, 90% and “Non-toxic”.
For `C[C@@]12CCC[C@@](C)(C(=O)O[C@@H]3O[C@H](CO)[C@@H](O)[C@H](O)[C@H]3O)[C@H]1C[C@H](O)[C@]13C=C(CO)[C@H](CC[C@@H]21)C3` the same measures were 8.00, 90% and “Non-toxic”.

Source of the values: ChEMBL document CHEMBL3352470, “New ent-kauranes from the fruits of Annona glabra and their inhibitory nitric oxide production in LPS-stimulated RAW264.7 macrophages” (Bioorg Med Chem Lett, 2015).
